Entries after “also recorded” stand apart in the source; their conditions may differ. Where two headings read alike, the source gives them in different places.
Experiments:
[1] = Steady-state plasma pharmacokinetics of abacavir; type: in vivo, human (HIV-infected subjects); conditions: for Change in plasma ABC concentrations: in the presence of raltegravir versus ABC alone
[2] = cited from earlier work
[3] = Steady-state intracellular carbovir triphosphate; type: in vivo, human (HIV-infected subjects)
[4] = type: in vivo, human (HIV-infected subjects); conditions: human, plasma, 400 mg
In short: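 HIV-infected adults on a steady-state nucleoside backbone (600 mg once daily, plus two NRTIs, no tenofovir) were randomized 1:1 to a crossover: boosted protease inhibitor 900/100 mg once daily or integrase inhibitor 400 mg twice daily, 14 days each. On days 15 and 29, after a standardized breakfast, serial plasma was drawn over 24 h (protease inhibitor, booster) or 12 h (integrase inhibitor) and measured by a validated assay. Non-compartmental linear–linear trapezoidal AUC0–24 or AUC0–12.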

[5] = in the presence of darunavir/ritonavir versus ABC alone
[6] = with darunavir/ritonavir versus ABC alone
[7] = with raltegravir versus ABC alone
[8] = PBMC, ABC 600 mg once daily alone, steady state, n=19

Compound `Nc1nc(NC2CC2)c2ncn([C@H]3C=C[C@@H](CO)C3)c2n1` [ABC, abacavir] has an AUC(0-t) ([1]; human, plasma, 600 mg) of 13500 ng·h/mL, a Cmax ([1]; human, plasma, 600 mg) of 4010 ng/mL and a concentration at 24 h ([1]; human, plasma, 600 mg) of 4.3 ng/mL. For the same compound, the “Decrease in plasma ABC AUC (exposure)” value [1, 5] was 27%, the “Decrease in plasma ABC Cmax” value [1, 5] was 22% and the “Decrease in plasma ABC Ctrough” value [1, 5] was 38%. For the same compound, the “Change in plasma ABC concentrations” value [1] was “No significant changes”, the “Change in plasma ABC concentrations” value ([1]; listed as abacavir) was “no changes” and the “Inter-individual variability in ABC Ctrough” value ([1]; plasma, across study phases) was greater than 87%. For the same compound, the “Plasma ABC Ctrough, GMR (90% CI)” value [1, 6] was 0.62 (0.50, 0.77), the “Plasma ABC Ctrough, GMR (90% CI)” value [1, 7] was 0.83 (0.62, 1.11) and the “Decrease in ABC plasma exposure” value ([2]; in combination with boosted atazanavir) was 17%. The “Decrease in ABC plasma exposure” value ([2]; in combination with boosted lopinavir) was 32%, the “Decrease in ABC plasma exposure” value ([2]; in combination with boosted tipranavir) was 40% and the “Increase in ABC plasma exposure” value ([2]; with high doses of ethanol) was 41%.

In the case of `Nc1nc(=O)c2ncn([C@H]3C=C[C@@H](COP(=O)(O)OP(=O)(O)OP(=O)(O)O)C3)c2[nH]1` [CBV-TP, carbovir 5′-triphosphate], the “Intracellular CBV-TP AUC0–24, geometric mean (90% CI)” value [3, 8] was 4,459 (4,060, 5,802) fmol•h/million cells, the “Intracellular CBV-TP Cmax, geometric mean (90% CI)” value [3, 8] was 329 (298, 450) fmol/million cells and the “Intracellular CBV-TP Ctrough, geometric mean (90% CI)” value [3, 8] was 107 (96, 143) fmol/million cells. The “Inter-individual variability in intracellular CBV-TP pharmacokinetic parameters” value ([3]; during coadministration of ABC and darunavir/ritonavir or raltegravir) was greater than 43%, the “Change in intracellular CBV-TP Cmax and AUC0–24” value [3, 5] was “no other significant change; also recorded: not significantly different” and the “Decrease in intracellular CBV-TP Ctrough” value [3, 5] was 32%. The “Change in intracellular CBV-TP concentrations” value ([3]; in the presence of raltegravir versus ABC alone) was “did not lead to any significant alteration; also recorded: No significant changes”, the “Decrease in intracellular CBV-TP Ctrough” value ([3]; in the presence of raltegravir versus ABC alone, not statistically significant) was 43% and the “Intracellular CBV-TP Ctrough, GMR (90% CI)” value [3, 6] was 0.68 (0.48, 0.95). The “Intracellular CBV-TP Ctrough, GMR (90% CI)” value [3, 7] was 0.57 (0.33, 1.00).

For `Cc1nnc(C(=O)NC(C)(C)c2nc(C(=O)NCc3ccc(F)cc3)c(O)c(=O)n2C)o1` [raltegravir], the AUC(0-t) [4] was 2410 ng·h/mL.

Reference: publication PMC3736319 (Antiviral therapy, 2012)
